≈ marks a conversion by molar mass, not a printed value.
Key:
Bacillus subtilis [1] = assay: Antibacterial activity against Bacillus subtilis NCIM 2063 after 18 hrs by disc diffusion method; type: functional
In short: (§1)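 Modified Kirby-Bauer disc diffusion. Plates inoculated with spore suspension (about 6 × 10⁴ spores mL^-1). Sterile 6 mm paper discs carried test samples at 10 mg mL^-1; ciprofloxacin disc as reference, DMF disc as negative control. Plates held 18 h at 37 °C. Inhibition zone diameters (mm) averaged over triplicate sets.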

Staphylococcus aureus [2] = assay: Antibacterial activity against Staphylococcus aureus NCIM 2079 after 18 hrs by disc diffusion method; type: functional; in short: as §1
Pseudomonas aeruginosa [3] = assay: Antibacterial activity against Pseudomonas aeruginosa NCIM 2034 after 18 hrs by disc diffusion method; type: functional; in short: as §1
Escherichia coli [4] = assay: Antibacterial activity against Escherichia coli NCIM 2065 after 18 hrs by disc diffusion method; type: functional; in short: as §1
Candida albicans [5] = assay: Antifungal activity against Candida albicans MUCC 29 after 48 hrs by disc diffusion method; type: functional
In short: (§2)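 Agar well diffusion on plates inoculated with spore suspension in normal saline from cultures on Sabouraud's broth. Wells punched and loaded with test samples or griseofulvin at 10 mg mL^-1, with DMSO as negative control. Incubated 48 h at 37 °C.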

Microsporum audouinii [6] = assay: Antifungal activity against Microsporum audouinii MUCC 545 after 48 hrs by disc diffusion method; type: functional; in short: as §2
Trichophyton benhamiae [7] = assay: Antifungal activity against Trichophyton mentagrophytes MUCC 665 after 48 hrs by disc diffusion method; type: functional, Arthroderma benhamiae; in short: as §2
Aspergillus niger = assay: Antifungal activity against Aspergillus niger MUCC 177 after 48 hrs by disc diffusion method; type: functional; in short: as §2
Bacillus subtilis [8] = assay: Antibacterial activity against Bacillus subtilis NCIM 2063 after 18 hrs by tube dilution method; type: functional; conditions: NCIM 2063, 18 h
In short: (§3)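 Tube dilution MIC. Stock diluted in sterile broth to seven concentrations from 200 to 3.1 […]. Each tube inoculated with one loopful of test bacterium and incubated 18 h at 37 °C. MIC read from presence or absence of growth.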

Staphylococcus aureus [9] = assay: Antibacterial activity against Staphylococcus aureus NCIM 2079 after 18 hrs by tube dilution method; type: functional; conditions: NCIM 2079, 18 h; in short: as §3
Pseudomonas aeruginosa [10] = assay: Antibacterial activity against Pseudomonas aeruginosa NCIM 2034 after 18 hrs by tube dilution method; type: functional; conditions: NCIM 2034, 18 h; in short: as §3
Escherichia coli [11] = assay: Antibacterial activity against Escherichia coli NCIM 2065 after 18 hrs by tube dilution method; type: functional; conditions: NCIM 2065, 18 h
Candida albicans [12] = assay: Antifungal activity against Candida albicans MUCC 29 after 48 hrs by tube dilution method; type: functional
In short: (§4)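 Tube dilution MIC as for bacteria (seven concentrations, 200–3.1 […]), with DMSO in place of DMF. Tubes inoculated with fungal culture and incubated 48 h at 37 °C. MIC read from presence or absence of growth.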

Microsporum audouinii [13] = assay: Antifungal activity against Microsporum audouinii MUCC 545 after 48 hrs by tube dilution method; type: functional; in short: as §4
Trichophyton benhamiae [14] = assay: Antifungal activity against Trichophyton mentagrophytes MUCC 665 after 48 hrs by tube dilution method; type: functional, Arthroderma benhamiae; in short: as §4
Eudrilus [15] = assay: Anthelmintic activity against Eudrilus sp. assessed as mean paralyzing time; type: functional
In short: (§5)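 Earthworms exposed to test suspensions at 2 mg mL^-1 (0.2% w/v), made by triturating compound with Tween 80 (0.5%) and distilled water, then mechanically stirred 30 min. Mebendazole suspension prepared alike as reference. Paralysis and death times recorded; death confirmed by no movement in 50 °C water. Means from triplicate sets.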

Eudrilus [16] = assay: Anthelmintic activity against Eudrilus sp. assessed as mean death time; type: functional
In short: (§6)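 Earthworms exposed to test suspensions at 2 mg mL−1, prepared by triturating compound with Tween 80 (0.5%) and distilled water, stirring 30 min, then diluting to 0.2% w/v. Mebendazole suspension was made the same way. Death was confirmed by moving worms into 50 °C warm water and looking for movement. Mean death time (min) taken from triplicate sets.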

[17] = Growth inhibition of DLA cells at 500 ug/mL after 3 hrs; type: functional; conditions: Mus musculus
In short: (§7)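 DLA and EAC cells passaged intraperitoneally in albino mice, harvested after 15–20 days and adjusted to 1 × 10⁶ cells/mL. Dilutions in Dulbecco's medium (500–31.25, some down to 3.91 µg/mL; 5-FU reference) mixed 1:1 with cells and held 3 h at 37 °C. Trypan blue exclusion gave % growth inhibition; CTC50 by graphical extrapolation.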

[18] = Growth inhibition of DLA cells at 250 ug/mL after 3 hrs; type: functional; conditions: Mus musculus; in short: as §7
[19] = Growth inhibition of DLA cells at 125 ug/mL after 3 hrs; type: functional; conditions: Mus musculus; in short: as §7
[20] = Growth inhibition of DLA cells at 62.5 ug/mL after 3 hrs; type: functional; conditions: Mus musculus; in short: as §7
[21] = Growth inhibition of DLA cells at 31.25 ug/mL after 3 hrs; type: functional; conditions: Mus musculus; in short: as §7
[22] = Growth inhibition of DLA cells after 3 hrs; type: functional; conditions: Mus musculus; in short: as §7
[23] = Growth inhibition of EAC cells at 500 ug/mL after 3 hrs; type: functional; conditions: Mus musculus, Ehrlich; in short: as §7
[24] = Growth inhibition of EAC cells at 250 ug/mL after 3 hrs; type: functional; conditions: Mus musculus, Ehrlich; in short: as §7
[25] = Growth inhibition of EAC cells at 125 ug/mL after 3 hrs; type: functional; conditions: Mus musculus, Ehrlich; in short: as §7
[26] = Growth inhibition of EAC cells at 62.5 ug/mL after 3 hrs; type: functional; conditions: Mus musculus, Ehrlich; in short: as §7
[27] = Growth inhibition of EAC cells at 31.25 ug/mL after 3 hrs; type: functional; conditions: Mus musculus, Ehrlich; in short: as §7
[28] = Growth inhibition of EAC cells after 3 hrs; type: functional; conditions: Mus musculus, Ehrlich; in short: as §7
[29] = Anthelmintic activity against Megascoplex konkanensis ICARBC 211 assessed as mean paralyzing time; type: functional; in short: as §5
[30] = Anthelmintic activity against Megascoplex konkanensis ICARBC 211 assessed as mean death time; type: functional; in short: as §5
Pontoscolex corethrurus [31] = assay: Anthelmintic activity against Pontoscolex corethrurus ICARBC 408 assessed as mean paralyzing time; type: functional; in short: as §5
Pontoscolex corethrurus [32] = assay: Anthelmintic activity against Pontoscolex corethrurus ICARBC 408 assessed as mean death time; type: functional; in short: as §6

Row | SMILES | inhibition zone (IZ) (Bacillus subtilis [1]) [mm] | inhibition zone (IZ) (Staphylococcus aureus [2]) [mm] | inhibition zone (IZ) (Pseudomonas aeruginosa [3]) [mm] | inhibition zone (IZ) (Escherichia coli [4]) [mm] | inhibition zone (IZ) (Candida albicans [5]) [mm] | inhibition zone (IZ) (Microsporum audouinii [6]) [mm] | inhibition zone (IZ) (Trichophyton benhamiae [7]) [mm] | inhibition zone (IZ) (Aspergillus niger) [mm] | MIC (Bacillus subtilis [8]) [µg/mL] | MIC (Staphylococcus aureus [9]) [µg/mL] | MIC (Pseudomonas aeruginosa [10]) [µg/mL] | MIC (Escherichia coli [11]) [µg/mL] | MIC (Candida albicans [12]) [µg/mL] | MIC (Microsporum audouinii [13]) [µg/mL] | MIC (Trichophyton benhamiae [14]) [µg/mL] | Time (Eudrilus [15]) [min] | Time (Eudrilus [16]) [min] | inhibition at 500 µg/mL [17] [%] | inhibition at 250 µg/mL [18] [%] | inhibition at 125 µg/mL [19] [%] | also measured
1 | C[C@H](NC(=O)[C@@H]1CCCN1C(=O)c1cc(-c2nc3ccc([N+](=O)[O-])cc3[nH]2)ccc1O)C(=O)O | 13 | 9 | 28 | 18 | 22 | 12 | 17 | 16 | 12.5 (≈ 26.7 µM) | 25 (≈ 53.5 µM) | 6 (≈ 12.8 µM) | 12.5 (≈ 26.7 µM) | 6 (≈ 12.8 µM) | 6 (≈ 12.8 µM) | 6 (≈ 12.8 µM) | 27.12 | 35.69 | 34.2 | 26.3 | 21 | inhibition at 62.5 µg/mL [20]: 18.4%; inhibition at 31.25 µg/mL [21]: 7.89%; CC50 [22]: > 1070 µM; inhibition at 500 µg/mL [23]: 25%; inhibition at 250 µg/mL [24]: 17.9%; inhibition at 125 µg/mL [25]: 14.3%; inhibition at 62.5 µg/mL [26]: 7.14%; inhibition at 31.25 µg/mL [27]: 7.14%; CC50 [28]: > 1070 µM; TIME [29]: 0.436 h; TIME [30]: 0.585 h; Time (Pontoscolex corethrurus [31]): 31.9 min; Time (Pontoscolex corethrurus [32]): 43.55 min
2 | COC(=O)[C@H](CCCNC(=N)N[N+](=O)[O-])NC(=O)[C@@H]1CCCN1C(=O)c1cc(I)c(-c2nc3cc(C)c(C)cc3[nH]2)c(I)c1 | 17 | 12 | 27 | 18 | 23 | 10 | 12 | 14 | 6 (≈ 7.23 µM) | 12.5 (≈ 15.1 µM) | 6 (≈ 7.23 µM) | 12.5 (≈ 15.1 µM) | 6 (≈ 7.23 µM) | 25 (≈ 30.1 µM) | 6 (≈ 7.23 µM) | 19.43 | 30.02 | 84.2 | 68.4 | 52.6 | inhibition at 62.5 µg/mL [20]: 28.9%; inhibition at 31.25 µg/mL [21]: 15.8%; CC50 [22]: 114 µM; inhibition at 500 µg/mL [23]: 100%; inhibition at 250 µg/mL [24]: 100%; inhibition at 125 µg/mL [25]: 100%; inhibition at 62.5 µg/mL [26]: 35.7%; inhibition at 31.25 µg/mL [27]: 21.4%; CC50 [28]: 84.3 µM; TIME [29]: 0.299 h; TIME [30]: 0.439 h; Time (Pontoscolex corethrurus [31]): 22.77 min; Time (Pontoscolex corethrurus [32]): 34.45 min
3 | Cc1cc2nc(-c3ccc(C(=O)N[C@@H](Cc4cnc[nH]4)C(=O)N[C@@H](Cc4ccc(O)cc4)C(=O)O)cc3)[nH]c2cc1C | 13 | 11 | 23 | 17 | 17 | 10 | 16 | 17 | 6 (≈ 10.6 µM) | 12.5 (≈ 22.1 µM) | 12.5 (≈ 22.1 µM) | 25 (≈ 44.1 µM) | 12.5 (≈ 22.1 µM) | 25 (≈ 44.1 µM) | 6 (≈ 10.6 µM) | 13.44 | 23.08 | 26.3 | 18.4 | 21 | inhibition at 62.5 µg/mL [20]: 10.5%; inhibition at 31.25 µg/mL [21]: 13.2%; CC50 [22]: > 883 µM; inhibition at 500 µg/mL [23]: 10.7%; inhibition at 250 µg/mL [24]: 7.14%; inhibition at 125 µg/mL [25]: 7.14%; inhibition at 62.5 µg/mL [26]: 3.57%; inhibition at 31.25 µg/mL [27]: 3.57%; CC50 [28]: > 883 µM; TIME [29]: 0.226 h; TIME [30]: 0.37 h; Time (Pontoscolex corethrurus [31]): 17.47 min; Time (Pontoscolex corethrurus [32]): 29.02 min
